Consider 13 molecules from ChEMBL document CHEMBL1124393, “Synthesis, cytotoxicity, and antiviral activity of some acyclic analogues of the pyrrolo[2,3-d]pyrimidine nucleoside antibiotics tubercidin, toyocamycin, and sangivamycin” (J Med Chem, 1989).

A short description of test [1]: Cytotoxicity was evaluated against the Monkey kidney cells (BSC). Format: cell-based. The following applies: Cercopithecidae. The gist of the method:
(§1)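 Uninfected HFF (human diploid foreskin fibroblasts) or BSC-1 (African green monkey kidney) cells in MEM with Earle's salts and 10% FBS, within the plaque-reduction plates. Drug-induced cytopathology was scored 0 to 4+ at 35- and 60-fold magnification on the day of staining for plaque enumeration.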

The subject of another test is Human betaherpesvirus 5. Briefly: Antiviral activity of the compound was evaluated against the Human cytomegalo virus (HCMV). Format: functional, organism-based. The gist of the method:
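HCMV Towne strain (plaque-purified P0 isolate), plaque reduction in HFF monolayers; inoculum about 50 PFU; compound dissolved in overlay medium. IC50 taken from linear regression of percent inhibition against log concentration. Positive controls (acyclovir, ganciclovir) in all assays; sets rejected when control deviated >1.5 SD from its mean.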

Test [2] in a line: (§2) Antiviral activity of the compound was evaluated against the Herpes simplex virus type-1 in BSC-1 cells. The settings on record: Human alphaherpesvirus 1, BSC-1. It is filed as functional, cell-based. The gist of the method: (§3)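 HSV-1 strain S-148 plaque reduction in BSC-1 monolayers (MEM with Earle's salts, 10% fetal bovine serum); inoculum about 100 PFU; compound dissolved in overlay medium. Percent inhibition regressed against log concentration to give IC50. Acyclovir or ganciclovir positive controls in every assay; assay sets rejected if control deviated >1.5 SD from its mean.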

Test [3] deals with L1210. Briefly: Compound effect on the growth rate at 10e-4 M in L1210 Murine Leukemic cells. Format: functional, Mus musculus. The gist of the method:
(§4)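 Murine L1210 leukemia cells in static suspension culture in Fischer's medium, exposed to 10⁻⁴ M compound over 3 days. Growth rate is the ratio of control to treated population doubling time, expressed as percent of control.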

A short description of test [4]: Cytotoxicity was evaluated against the Human diploid cells (HFF). It is filed as cell-based. The gist of the method:
as §1

For test [5], the system named is L1210. Briefly: (§5) Compound effect on the growth rate of L1210 murine leukemia cells at 10e-4 M concentration. Format: functional. The gist of the method: as §4
Test [6] relates to L1210. Briefly: In vitro cytotoxicity was evaluated against the L1210 Murine leukemic cells. Format: cell-based. The following applies: Mus musculus. The gist of the method:
(§6)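 Murine L1210 cells in static suspension in Fischer's medium, growth followed over 3 days across a range of concentrations. Growth rate is the slope of log cell number versus time relative to control, from the doubling-time ratio. IC50 is the concentration reducing growth rate to 50% of control.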

The nature of test [7]: (§7) Cytotoxicity was evaluated in Human neoplastic cell line (KB). Format: cell-based. The gist of the method: (§8)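 KB human epidermoid oral carcinoma cells in MEM with Hanks salts and 5% FBS. Inhibition of radiolabeled precursor incorporation into DNA, RNA and protein was measured. IC50s from regression against log concentration; the three values were averaged, two to five experiments each.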

Test [8] in a line: as §7. Format: functional, cell-based. The gist of the method:
as §8

The subject of test [9] is L1210. The description is as §5. It is filed as functional, Mus musculus. The gist of the method: as §4
A further test deals with Human alphaherpesvirus 1. The description is as §2. Format: functional, organism-based. The settings on record: Human alphaherpesvirus 1, BSC-1. The gist of the method:
as §3

The species entered for the next test is Mus musculus. Briefly: Cytotoxicity was evaluated against the L1210 Murine leukemic cells in vitro. The gist of the method:
as §6

One may read the IC50 as the concentration that inhibits the measured activity by half. On to `NC(=O)c1cn(C(CO)OC(CO)CO)c2ncnc(N)c12` (stereo not given), for which the IC50 (in [1]; in the test with Human betaherpesvirus 5; in [2]; in test [4]) was more than 100 µM each time. Moreover, in the test with L1210 [3], the Control is recorded as 90%.

Take `NC(=S)c1cn(COC(CO)CO)c2ncnc(N)c12`: the IC50 in test [1] was more than 100 µM; with Human betaherpesvirus 5, 8 µM; in test [2], more than 100 µM; in the test on L1210 [6] it was more than 100 µM; in [4], more than 100 µM; in test [7], more than 100 µM. In the test on L1210 [5], this molecule displayed a Control of 71%.

Turning to `N#Cc1cn([C@@H]2O[C@H](CO)[C@@H](O)[C@H]2O)c2ncnc(N)c12` [TOYOCAMYCIN], the IC50 in test [8] worked out at 0.04 µM; in the test with Human betaherpesvirus 5 it was 0.05 µM; with L1210 [6] it was 0.004 µM; in test [4] it was 0.03 µM.

In the case of `NC(=O)c1cn([C@@H]2O[C@H](CO)[C@@H](O)[C@H]2O)c2ncnc(N)c12` [SANGIVAMYCIN], the IC50 in [8] turned out to be 0.2 µM; in the test with Human betaherpesvirus 5, 0.03 µM; in the test on L1210 [6], 0.003 µM; in test [4], 0.08 µM.

Turning to `Nc1ncnc2c1ccn2C(CO)OC(CO)CO` (stereo not given), the IC50 (in [1]; in test [8]; with Human betaherpesvirus 5; in test [2]; in test [4]) was more than 100 µM throughout. The same molecule registered a Control in the test with L1210 [3] of 93%.

Regarding `N/C(=N\O)c1cn(COC(CO)CO)c2ncnc(N)c12`, the IC50 (in [1]; in the test with Human betaherpesvirus 5; in [2]; in the test with L1210 [6]; in test [4]) was more than 100 µM in each case. Also, in the test on L1210 [9], the Control is reported as 80%.

Consider `Nc1ncnc2c1ccn2COC(CO)CO`, for which the half-inhibitory concentration (IC50) (in test [1]; in the test with Human alphaherpesvirus 1; in the test on Human betaherpesvirus 5; in [4]) was more than 100 µM throughout.

Turning to `Nc1nc2c(ncn2COC(CO)CO)c(=O)[nH]1` [GANCICLOVIR], the IC50 in test [1] was more than 100 µM; in [2], 3 µM; in test [4] it was more than 100 µM; in [7] it was 1000 µM.

As for `NC(=O)c1cn(COC(CO)CO)c2ncnc(N)c12`, the IC50 was more than 100 µM in [1]; 144 µM in the test on Human betaherpesvirus 5; more than 100 µM in [2]; more than 100 µM in the test with L1210 [6]; more than 320 µM in test [4]. For the same molecule, the Control in the test on L1210 [9] came out at 84%.

Turning to `Nc1ncnc2c1ccn2[C@@H]1O[C@H](CO)[C@@H](O)[C@H]1O` [TUBERCIDIN], the IC50 in [8] was 0.7 µM; with L1210 [6], 0.04 µM; in test [4], 0.3 µM.

With `Nc1nc2c(ncn2COCCO)c(=O)[nH]1` [ACYCLOVIR], the 50% inhibitory concentration (IC50) in test [1] is more than 100 µM; in test [2], 2.6 µM; in test [4], more than 100 µM; in test [7], more than 100 µM.

`N#Cc1cn(C(CO)OC(CO)CO)c2ncnc(N)c12` (stereo not given): the IC50 (in test [1]; in the test with Human betaherpesvirus 5; in [2]; in test [4]; in the test filed under Mus musculus) was more than 100 µM in each case. In the test on L1210 [3], this molecule had a Control of 80%.

Take `N#Cc1cn(COC(CO)CO)c2ncnc(N)c12`: the IC50 was more than 100 µM in test [1]; more than 320 µM in the test with Human betaherpesvirus 5; more than 100 µM in test [2]; more than 100 µM in the test on L1210 [6]; more than 320 µM in test [4]. Also, the Control in the test on L1210 [9] is on record as 87%.
